Measured values taken from ChEMBL document CHEMBL1811892, “Synthesis and biological evaluation of loxoprofen derivatives” (Bioorg Med Chem, 2011).
Calls of active or inactive are those of the source. The rule behind the calls is not given here.

Assays:
[1] = biological target: Prostaglandin G/H synthase 1 (Homo sapiens, UniProt P23219); assay: Inhibition of human whole blood COX-1 assessed as production of TXB2 after 24 hrs by EIA
[2] = biological target: T1, Prostaglandin G/H synthase 2 (Homo sapiens, UniProt P35354); assay: Inhibition of human whole blood COX-2 assessed as production of PGE2 after 24 hrs by EIA
T1 sequence (P35354 whole entry): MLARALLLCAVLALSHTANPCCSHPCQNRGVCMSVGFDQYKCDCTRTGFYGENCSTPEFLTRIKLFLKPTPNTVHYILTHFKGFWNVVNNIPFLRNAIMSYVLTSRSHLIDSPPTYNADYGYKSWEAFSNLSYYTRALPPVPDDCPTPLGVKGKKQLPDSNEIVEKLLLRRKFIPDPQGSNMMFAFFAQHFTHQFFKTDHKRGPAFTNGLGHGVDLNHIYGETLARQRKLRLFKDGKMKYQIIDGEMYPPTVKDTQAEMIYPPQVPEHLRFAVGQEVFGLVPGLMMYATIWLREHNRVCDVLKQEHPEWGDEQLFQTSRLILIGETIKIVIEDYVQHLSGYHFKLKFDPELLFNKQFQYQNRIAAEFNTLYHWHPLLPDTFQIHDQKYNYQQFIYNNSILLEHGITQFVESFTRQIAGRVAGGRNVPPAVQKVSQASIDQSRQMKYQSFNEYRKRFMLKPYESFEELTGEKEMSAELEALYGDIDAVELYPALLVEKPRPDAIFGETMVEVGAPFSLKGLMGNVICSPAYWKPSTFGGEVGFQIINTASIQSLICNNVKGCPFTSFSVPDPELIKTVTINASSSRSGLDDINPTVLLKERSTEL

[3] = Membrane permeabilization activity assessed as release of calcein from liposomes after 10 mins by fluorescence assay; format: physicochemical; details: calcein-loaded liposomes, probe calcein
Procedure, shortened: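 Egg PC liposomes made by reversed-phase evaporation with 100 mM calcein (pH 7.4), washed free of untrapped dye in 10 mM phosphate buffer pH 6.8 with 150 mM NaCl. Diluted liposomes incubated with compound for 10 min at 30 °C; water as control. Calcein release read by fluorescence, excitation 490 nm, emission 520 nm.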

Rattus norvegicus [4] = assay: Ulcerogenicity in fasted Wistar rat assessed as damage in gastric mucosa at 50 to 67 mg/kg, po measured after 8 hrs; format: toxicity, organism-based; design: dose 50-67 mg/kg, route oral; details: in vivo
Procedure, shortened: (§1)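 Male Wistar rats (6 weeks, 180–200 g) fasted 18 h before oral NSAID dosing. Stomachs removed 8 h later. A blinded observer measured the area of each mucosal lesion in mm²; areas were summed into a gastric lesion index.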

Rattus norvegicus [5] = assay: Reduction in PGE2 levels in fasted Wistar rat stomach at 50 to 67 mg/kg, po measured after 8 hrs; format: functional, organism-based
Procedure, shortened: (§2)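 Male Wistar rats (6 weeks, 180–200 g) fasted 18 h, then dosed orally with NSAIDs. Killed 8 h later and stomachs removed. Gastric PGE2 measured by EIA.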

Rattus norvegicus [6] = assay: Antiinflammatory activity in Wistar rat assessed as inhibition of carrageenan-induced foot-pad edema at 13 mg/kg, po administered 1 hr before carrageenan challenge measured after 3 to 6 hrs by plethysmometer; format: functional, organism-based; design: dose 13 mg/kg
Procedure, shortened: (§3)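 Male Wistar rats (6 weeks, 180–200 g) given NSAIDs orally; 1 h later 100 μL of 1% carrageenan injected intradermally into the left hindpaw.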

Rattus norvegicus [7] = assay: Inhibition of PGE2 production in carrageenan-induced Wistar rat foot-pad at 13 mg/kg, po administered 1 hr before carrageenan challenge by EIA; format: functional, organism-based; design: dose 13 mg/kg
Rattus norvegicus [8] = assay: Ulcerogenicity in fasted Wistar rat assessed as damage in gastric mucosa at 40 to 50 mg/kg, po measured after 8 hrs; format: toxicity, organism-based; design: dose 40-50 mg/kg, route oral; details: in vivo; procedure, shortened: as §1
Rattus norvegicus [9] = assay: Reduction in PGE2 levels in fasted Wistar rat stomach at 40 to 50 mg/kg, po measured after 8 hrs; format: functional, organism-based; procedure, shortened: as §2
Rattus norvegicus [10] = assay: Antiinflammatory activity in Wistar rat assessed as inhibition of carrageenan-induced foot-pad edema at 10 mg/kg, po administered 1 hr before carrageenan challenge measured after 3 to 6 hrs by plethysmometer; format: functional, organism-based; design: dose 10 mg/kg; procedure, shortened: as §3
Rattus norvegicus [11] = assay: Inhibition of PGE2 production in carrageenan-induced Wistar rat foot-pad at 10 mg/kg, po administered 1 hr before carrageenan challenge by EIA; format: functional, organism-based; design: dose 10 mg/kg

Prostaglandin G/H synthase 1, sequence (P23219 whole entry): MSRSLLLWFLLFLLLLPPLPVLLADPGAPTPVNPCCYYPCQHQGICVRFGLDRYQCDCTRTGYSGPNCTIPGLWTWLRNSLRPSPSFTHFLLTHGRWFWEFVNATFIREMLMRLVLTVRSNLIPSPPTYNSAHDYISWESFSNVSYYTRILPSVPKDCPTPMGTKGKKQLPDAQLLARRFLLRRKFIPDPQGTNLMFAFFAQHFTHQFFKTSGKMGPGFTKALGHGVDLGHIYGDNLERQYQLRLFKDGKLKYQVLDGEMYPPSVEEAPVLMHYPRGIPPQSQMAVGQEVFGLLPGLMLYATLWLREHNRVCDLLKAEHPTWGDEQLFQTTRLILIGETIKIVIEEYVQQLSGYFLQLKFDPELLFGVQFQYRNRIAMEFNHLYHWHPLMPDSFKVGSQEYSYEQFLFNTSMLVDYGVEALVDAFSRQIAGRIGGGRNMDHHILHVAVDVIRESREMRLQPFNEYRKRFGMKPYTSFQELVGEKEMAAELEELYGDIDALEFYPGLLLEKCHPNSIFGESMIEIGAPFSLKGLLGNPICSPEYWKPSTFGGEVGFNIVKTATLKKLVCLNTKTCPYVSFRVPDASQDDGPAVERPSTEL

Compound | IC50 [1] [µM] | IC50 [2] [µM] | EC50 at 10 min [3] [µM] | other results
Cc1ccc(-c2cc(CC3CCCC3=O)ccc2C(C)C(=O)O)cc1 (stereo not drawn) | 470 | 540 | < 100000 | –
CC(C(=O)[O-])c1ccc(CC2CCCC2=O)cc1-c1ccc(O)cc1.[Na+] (stereo not drawn) | 326 | 11 | 25000 | Activity (Rattus norvegicus [4]): Non-toxic; inhibition (Rattus norvegicus [5]): Active; Activity (Rattus norvegicus [6]): Active; inhibition (Rattus norvegicus [7]): Active
CC(C(=O)O)c1ccc(CC2CCCC2=O)c(-c2ccc(C(=O)O)cc2)c1 (stereo not drawn) | > 1000 | > 1000 | – | –
CC(C(=O)O)c1ccc(CC2CCCC2=O)cc1-c1ccccc1 (stereo not drawn) | 310 | 70 | < 100000 | –
CSc1ccc(-c2cc(CC3CCCC3=O)ccc2C(C)C(=O)O)cc1 (stereo not drawn) | 575 | 150 | < 100000 | –
CC(C(=O)O)c1ccc(C[C@H]2CCC[C@@H]2O)cc1-c1ccc(O)cc1 (mixture of isomers) | 650 | 20 | – | –
CC(C(=O)O)c1ccc(CC2CCCC2=O)cc1I (stereo not drawn) | 270 | 540 | – | –
CC(C(=O)[O-])c1ccc(CC2CCCC2=O)cc1.[Na+] (stereo not drawn) [LOXOPROFEN SODIUM] | – | – | – | Activity (Rattus norvegicus [8]): Dose-dependent effect; inhibition (Rattus norvegicus [9]): Active; Activity (Rattus norvegicus [10]): Active; inhibition (Rattus norvegicus [11]): Active
CC(C(=O)O)c1ccc(CC2CCCC2=O)c(-c2ccc(O)cc2)c1 (stereo not drawn) | > 1000 | – | – | –
CSc1ccc(-c2cc(C(C)C(=O)O)ccc2CC2CCCC2=O)cc1 (stereo not drawn) | 758 | > 1000 | < 10000 | –
CC(C(=O)O)c1ccc(CC2CCCC2=O)cc1-c1ccc(C(=O)O)cc1 (stereo not drawn) | > 1000 | 76 | < 10000 | –
CC(C(=O)O)c1ccc(CC2CCCC2=O)c(-c2ccc(OC(F)(F)F)cc2)c1 (stereo not drawn) | 460 | 72 | < 10000 | –
CC(C(=O)O)c1ccc(CC2CCCC2=O)cc1-c1ccc(F)cc1 (stereo not drawn) | 174 | 36 | 20000 | –
CC(C(=O)O)c1ccc(CC2CCCC2=O)cc1-c1ccc(OC(F)(F)F)cc1 (stereo not drawn) | 515 | > 1000 | 6000 | –
Cc1ccc(-c2cc(C(F)(F)F)nn2-c2ccc(S(N)(=O)=O)cc2)cc1 [CELECOXIB] | – | – | 90 | –
COc1ccc(-c2cc(C(C)C(=O)O)ccc2CC2CCCC2=O)cc1 (stereo not drawn) | 800 | > 1000 | < 100000 | –

More lines, main results first:

IC50 [1] [µM] | IC50 [2] [µM] | EC50 at 10 min [3] [µM] | Compound | other results
93 | 49 | – | CC(C(=O)O)c1ccc(CC2CCCC2=O)cc1[N+](=O)[O-] (stereo not drawn) | –
54 | 290 | < 100000 | CC(C(=O)O)c1ccc(CC2CCCC2=O)c(-c2ccccc2)c1 (stereo not drawn) | –
174 | 36 | < 100000 | CC(C(=O)O)c1ccc(CC2CCCC2=O)c(-c2ccc(F)cc2)c1 (stereo not drawn) | –
4 | 2 | 100000 | CC(C(=O)O)c1ccc(CC2CCCC2=O)cc1Cl (stereo not drawn) | –
56 | 420 | < 100000 | Cc1ccc(-c2cc(C(C)C(=O)O)ccc2CC2CCCC2=O)cc1 (stereo not drawn) | –
74 | 430 | < 100000 | COc1ccc(-c2cc(CC3CCCC3=O)ccc2C(C)C(=O)O)cc1 (stereo not drawn) | –
49 | 23 | < 100000 | CC(C(=O)O)c1ccc(CC2CCCC2=O)c(Br)c1 (stereo not drawn) | –
47 | 17 | – | CC(C(=O)O)c1ccc(C[C@H]2CCC[C@H]2O)cc1-c1ccc(O)cc1 (mixture of isomers) | –
